Results as given in ChEMBL document CHEMBL1221227, “Nanomolar potency pyrimido-pyrrolo-quinoxalinedione CFTR inhibitor reduces cyst size in a polycystic kidney disease model” (J Med Chem, 2009).
Active and inactive are the calls of the source. No cut-off for these calls is given here.

Legend:
[1] = biological target: T1, Cystic fibrosis transmembrane conductance regulator (Homo sapiens, UniProt P13569); test: Inhibition of human CFTR expressed in rat FRT cells coexpressing halide indicator YFP-H148Q assessed as inhibition of halide influx at 25 uM preincubated for 15 mins by FLIPR; format: cell-based
Summary of the method: (§1)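 FRT cells coexpressing human CFTR and YFP halide sensor, assayed 48 h after plating at confluence. After PBS washes, CFTR activated with 5 µM forskolin, 100 µM IBMX and 25 µM apigenin. Compound added 5 min later and incubated 15 min. Fluorescence read 2 s baseline, then 10 s after iodide-substituted PBS addition. Initial iodide influx rate obtained by nonlinear regression.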
Target sequence in this assay (P13569 whole entry, looked up): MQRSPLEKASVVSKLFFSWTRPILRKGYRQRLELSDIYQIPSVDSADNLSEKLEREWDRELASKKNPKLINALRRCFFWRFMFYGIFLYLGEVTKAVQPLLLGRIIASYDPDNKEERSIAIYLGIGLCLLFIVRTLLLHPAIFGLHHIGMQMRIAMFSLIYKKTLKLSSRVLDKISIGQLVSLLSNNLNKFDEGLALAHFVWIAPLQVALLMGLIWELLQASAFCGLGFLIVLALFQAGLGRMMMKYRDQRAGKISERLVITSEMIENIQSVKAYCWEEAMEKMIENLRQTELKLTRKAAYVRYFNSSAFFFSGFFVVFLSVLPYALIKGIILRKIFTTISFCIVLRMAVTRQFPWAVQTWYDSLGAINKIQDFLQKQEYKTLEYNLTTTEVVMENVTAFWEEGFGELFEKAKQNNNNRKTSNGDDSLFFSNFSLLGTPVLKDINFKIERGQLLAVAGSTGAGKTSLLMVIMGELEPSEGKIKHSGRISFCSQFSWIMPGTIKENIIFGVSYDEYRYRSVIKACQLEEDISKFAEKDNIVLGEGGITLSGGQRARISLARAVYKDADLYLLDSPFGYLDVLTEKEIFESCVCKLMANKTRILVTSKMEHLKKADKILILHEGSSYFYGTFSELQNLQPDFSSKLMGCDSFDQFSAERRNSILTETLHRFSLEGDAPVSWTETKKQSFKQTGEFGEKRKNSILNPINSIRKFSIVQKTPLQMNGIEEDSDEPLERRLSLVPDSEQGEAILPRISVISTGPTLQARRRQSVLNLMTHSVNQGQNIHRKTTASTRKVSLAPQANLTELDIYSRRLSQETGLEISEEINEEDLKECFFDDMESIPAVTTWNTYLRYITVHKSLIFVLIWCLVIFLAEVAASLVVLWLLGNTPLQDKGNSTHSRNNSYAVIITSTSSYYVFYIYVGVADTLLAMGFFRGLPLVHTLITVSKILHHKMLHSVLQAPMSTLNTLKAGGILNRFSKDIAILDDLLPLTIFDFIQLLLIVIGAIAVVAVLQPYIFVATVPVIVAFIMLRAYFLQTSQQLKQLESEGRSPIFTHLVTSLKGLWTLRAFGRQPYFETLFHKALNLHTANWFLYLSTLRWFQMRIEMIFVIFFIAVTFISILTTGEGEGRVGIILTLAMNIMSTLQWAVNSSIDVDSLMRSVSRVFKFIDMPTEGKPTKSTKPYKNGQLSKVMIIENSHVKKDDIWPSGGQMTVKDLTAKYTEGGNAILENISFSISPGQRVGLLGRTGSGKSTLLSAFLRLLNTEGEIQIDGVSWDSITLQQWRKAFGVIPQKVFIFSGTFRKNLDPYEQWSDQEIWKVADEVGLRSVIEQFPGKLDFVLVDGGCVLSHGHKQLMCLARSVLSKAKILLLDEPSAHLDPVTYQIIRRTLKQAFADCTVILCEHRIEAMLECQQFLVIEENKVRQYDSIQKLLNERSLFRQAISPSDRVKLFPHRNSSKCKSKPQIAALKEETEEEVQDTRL

[2] = biological target: T1, Cystic fibrosis transmembrane conductance regulator; test: Inhibition of human CFTR expressed in rat FRT cells coexpressing halide indicator YFP-H148Q assessed as inhibition of halide influx at 5 uM preincubated for 15 mins by FLIPR; format: cell-based; summary of the method: as §1
Target sequence in this assay (P13569 whole entry, looked up): as above

[3] = test system: Kidney; test: Reduction in cyst size in 8-Br-cAMP treated embryonic mouse kidney organ culture model of polycystic kidney disease by hematoxylin and eosin staining after 4 days; format: functional, tissue-based
Summary of the method: (§2)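 E13.5 mouse metanephroi cultured on porous inserts in defined DMEM/Ham's F-12 (insulin, transferrin, selenium, prostaglandin E, T3) at 37 °C. Medium with 100 µM 8-Br-cAMP, with or without compound, replaced every 12 h. After 4 days, cyst area fraction measured by transmission light microscopy (SE, 6–8 kidneys), or paraffin sections H&E-stained (three kidneys per condition).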

[4] = test system: Kidney; test: Inhibition of cyst formation in 8-Br-cAMP treated embryonic mouse kidney organ culture model of polycystic kidney disease at 0.5 uM by transmission light microscopy; format: functional; summary of the method: as §2
[5] = test system: Kidney; test: Inhibition of cyst formation in 8-Br-cAMP treated embryonic mouse kidney organ culture model of polycystic kidney disease at 2.5 uM by transmission light microscopy; format: functional, tissue-based
Summary of the method: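 E13.5 mouse metanephroi cultured on porous inserts in defined DMEM/Ham's F-12 (insulin, transferrin, selenium, prostaglandin E, T3) at 37 °C. Medium with 100 µM 8-Br-cAMP, with or without inhibitor, replaced every 12 h. After 4 days, transmission light micrographs scored as fractional kidney area occupied by cysts (6–8 kidneys, SE).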

[6] = biological target: T1, Cystic fibrosis transmembrane conductance regulator; details: Epithelial cell, 10 uM
Target sequence in this assay (P13569 whole entry, looked up): as above

[7] = test system: CHO-K1; test: Effect on basal cAMP production in CHOK1 cells at 10 uM; format: functional, cell-based; details: Cricetulus griseus
Summary of the method: (§3)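 cAMP measured in CHO-K1 cells under basal conditions and after 20 µM forskolin, with or without compound at 10 µM; SE, n = 4.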

[8] = biological target: T1, Cystic fibrosis transmembrane conductance regulator; test: Inhibition of CFTR in nonpermeabilized human bronchial epithelial cells assessed as inhibition of forskolin and IBMX-induced chloride current at by short-circuit current analysis; format: cell-based, Epithelial cell
Summary of the method: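 Ussing chamber short-circuit current in nonpermeabilized primary human bronchial epithelial cells on inserts; Krebs-bicarbonate both sides, bubbled with 5% CO2 in air, 37 °C. CFTR maximally activated by 10 µM forskolin plus 100 µM IBMX, then inhibitor added; current recorded continuously with voltage clamp.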
Target sequence in this assay (P13569 whole entry): as the sequence (P13569 whole entry, looked up) above

[9] = test system: Kidney; test: Reduction in cyst expansion in 8-Br-cAMP treated embryonic mouse kidney organ culture model of polycystic kidney disease by transmission light microscopy; format: functional, tissue-based; summary of the method: as §2
[10] = test system: Kidney; test: Reduction in fluid accumulation in 3 days 8-Br-cAMP treated embryonic mouse kidney organ culture model of polycystic kidney disease at 5 uM after 1 or 2 days by transmission light microscopy; format: functional, tissue-based
Summary of the method: (§4)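 E13.5 mouse metanephroi in defined organ-culture medium with 100 µM 8-Br-cAMP, changed every 12 h, 37 °C. Compound (5 µM) added at day 3 to kidneys with preformed cysts. Cyst area fraction by transmission light microscopy at day 5, six kidneys, SE.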

[11] = biological target: T1, Cystic fibrosis transmembrane conductance regulator; details: FRT, 0.5 uM
Target sequence in this assay (P13569 whole entry, looked up): as above

[12] = test system: Kidney; test: Inhibition of cyst formation in 8-Br-cAMP treated embryonic mouse kidney organ culture model of polycystic kidney disease at 5 uM by transmission light microscopy; format: functional, tissue-based; summary of the method: as §2
[13] = test system: Epithelial cell; test: Inhibition of calcium-activated chloride channel in CFTR deficient human bronchial epithelial cells assessed as inhibition of UTP-induced chloride current at 10 uM; format: cell-based
Summary of the method: (§5)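 Ussing-chamber short-circuit current in cystic fibrosis (CFTR-deficient) human bronchial epithelial cells, Krebs-bicarbonate both sides, 5% CO2 in air, 37 °C. ENaC blocked with 10 µM amiloride. Calcium-activated chloride channels stimulated with 100 µM UTP, compound added as indicated.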

[14] = test system: Epithelial cell; test: Inhibition of calcium-activated chloride channel in CFTR deficient human bronchial epithelial cells assessed as inhibition of UTP-induced chloride current at 20 uM; format: cell-based; summary of the method: as §5
[15] = biological target: T1, Cystic fibrosis transmembrane conductance regulator; test: Inhibition of human CFTR expressed in rat FRT cells assessed as inhibition of CPT-cAMP-induced apical membrane current in presence of transepithelial chloride gradient and basolateral membrane permeabilization with amphotericin B by short-circuit current analysis; format: cell-based
Summary of the method: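 FRT cells stably coexpressing human wild-type CFTR, mounted in Ussing chambers. Apical 75 mM NaCl/75 mM Na gluconate, basolateral 150 mM NaCl (pH 7.3), basolateral membrane permeabilized with 250 µg/mL amphotericin B, air-bubbled, 37 °C. CFTR activated by 100 µM CPT-cAMP, then increasing inhibitor concentrations added cumulatively. Apical current recorded continuously; dose–response, SE n = 4.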
Target sequence in this assay (P13569 whole entry): as the sequence (P13569 whole entry, looked up) above

[16] = test system: CHO-K1; test: Effect on forskolin-induced cAMP production in CHOK1 cells at 10 uM; format: functional, cell-based; details: Cricetulus griseus; summary of the method: as §3
[17] = test system: Kidney; test: Reduction in size of preformed cysts in 8-Br-cAMP treated embryonic mouse kidney organ culture model of polycystic kidney disease by transmission light microscopy; format: functional, tissue-based; summary of the method: as §4
[18] = biological target: T1, Cystic fibrosis transmembrane conductance regulator; details: T84, 10 uM
Target sequence in this assay (P13569 whole entry, looked up): as above

[19] = biological target: T1, Cystic fibrosis transmembrane conductance regulator; test: Inhibition of CFTR
Summary of the method: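 Ussing-chamber apical membrane current in CFTR-expressing FRT cells under a chloride gradient: apical 75 mM NaCl/75 mM Na gluconate, basolateral 150 mM NaCl, pH 7.3. Basolateral membrane permeabilized with 250 µg/mL amphotericin B, air-bubbled, 37 °C. CFTR activated by 100 µM CPT-cAMP, then compound added at increasing concentrations. Dose–response, SE n = 4.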
Target sequence in this assay (P13569 whole entry): as the sequence (P13569 whole entry, looked up) above

| SMILES | inhibition [1] [%] | inhibition [2] [%] | also measured |
| --- | --- | --- | --- |
| Cc1cc2c(cc1C)-n1c(-c3ccccc3)c3c(=O)n(C)c(=O)n(C)c3c1C(c1ccc(O)cc1)N2 (stereo unspecified) | 99 | 80 | – |
| COc1cccc(C2Nc3ccccc3-n3c(-c4ccccc4)c4c(=O)n(C)c(=O)n(C)c4c32)c1 (stereo unspecified) | 86 | 63 | – |
| COc1cccc(C2Nc3ccccc3-n3c(-c4ccccc4F)c4c(=O)n(C)c(=O)n(C)c4c32)c1 (stereo unspecified) | 97 | 62 | – |
| Cn1c(=O)c2c(-c3ccccc3)n3c(c2n(C)c1=O)C(c1ccccc1)Nc1ccccc1-3 (stereo unspecified) | 92 | 61 | – |
| COc1cc(O)ccc1C1Nc2ccccc2-n2c(-c3ccccc3)c3c(=O)n(C)c(=O)n(C)c3c21 (stereo unspecified) | 56 | 5 | – |
| Cn1c(=O)c2c(-c3ccccc3F)n3c(c2n(C)c1=O)C(c1cccc(Cl)c1)Nc1ccccc1-3 (stereo unspecified) | 98 | 70 | – |
| Cc1ccccc1-c1c2c(=O)n(C)c(=O)n(C)c2c2n1-c1ccccc1NC2c1cccc([N+](=O)[O-])c1 (stereo unspecified) | 96 | 64 | – |
| Cc1cccc(C2Nc3ccccc3-n3c(-c4ccccc4C)c4c(=O)n(C)c(=O)n(C)c4c32)c1 (stereo unspecified) | 100 | 46 | – |
| Cc1cccc(-c2c3c(=O)n(C)c(=O)n(C)c3c3n2-c2ccccc2NC3c2cccc([N+](=O)[O-])c2F)c1 (stereo unspecified) | 94 | 61 | – |
| Cc1ccc(C2Nc3ccccc3-n3c(-c4ccccc4)c4c(=O)n(C)c(=O)n(C)c4c32)o1 (stereo unspecified) | 97 | 87 | inhibition [3]: Active; inhibition at 0.5 µM [4]: 60%; inhibition [5]: Active; inhibition [6]: 100%; Activity [7]: inactive; IC50 [8]: < 1000 nM; Activity [9]: Active; inhibition [10]: Active; inhibition [11]: 65%; Activity [12]: Active; Activity [13]: inactive; Activity [14]: inactive; IC50 [15]: 90 nM; Activity [16]: inactive; Activity [17]: Active; inhibition [18]: 100% |
| Cc1ccc(C2Nc3cc(C)c(C)cc3-n3c(-c4ccccc4F)c4c(=O)n(C)c(=O)n(C)c4c32)o1 (stereo unspecified) | 87 | 80 | – |
| Cc1cccc(-c2c3c(=O)n(C)c(=O)n(C)c3c3n2-c2ccccc2NC3c2ccc(O)cc2)c1 (stereo unspecified) | 94 | 71 | – |
| Cn1c(=O)c2c(-c3ccccc3)n3c(c2n(C)c1=O)C(c1cccc(F)c1F)Nc1ccccc1-3 (stereo unspecified) | 93 | 72 | – |
| O=C(CNc1ccc2ccccc2c1)N/N=C/c1cc(Br)c(O)c(Br)c1O | – | – | IC50 [19]: 5000 nM |
| Cc1cccc(-c2c3c(=O)n(C)c(=O)n(C)c3c3n2-c2ccccc2NC3c2ccccc2F)c1 (stereo unspecified) | 80 | 67 | – |
| Cc1ccccc1-c1c2c(=O)n(C)c(=O)n(C)c2c2n1-c1ccccc1NC2c1ccccc1 (stereo unspecified) | 97 | 51 | – |
| Cc1cccc(-c2c3c(=O)n(C)c(=O)n(C)c3c3n2-c2ccccc2NC3c2ccc(C)o2)c1 (stereo unspecified) | 98 | 82 | – |
| Cc1ccc(C2Nc3cc(C)c(C)cc3-n3c(-c4ccccc4)c4c(=O)n(C)c(=O)n(C)c4c32)o1 (stereo unspecified) | 90 | 84 | – |
| Cn1c(=O)c2c(-c3ccccc3)n3c(c2n(C)c1=O)C(c1ccccc1F)Nc1ccccc1-3 (stereo unspecified) | 81 | 61 | – |
| Cn1c(=O)c2c(-c3ccccc3)n3c(c2n(C)c1=O)C(c1ccc(O)cc1)Nc1ccccc1-3 (stereo unspecified) | 86 | 64 | – |
| Cc1ccc(C2Nc3ccccc3-n3c(-c4ccccc4C)c4c(=O)n(C)c(=O)n(C)c4c32)o1 (stereo unspecified) | 97 | 86 | – |
| Cn1c(=O)c2c(-c3ccccc3)n3c(c2n(C)c1=O)C(c1cccc([N+](=O)[O-])c1)Nc1ccccc1-3 (stereo unspecified) | 90 | 60 | – |
| Cc1cccc(-c2c3c(=O)n(C)c(=O)n(C)c3c3n2-c2ccccc2NC3c2cccc(F)c2)c1 (stereo unspecified) | 93 | 53 | – |
| O=C(O)c1ccc(/C=C2\SC(=S)N(c3cccc(C(F)(F)F)c3)C2=O)cc1 | – | – | IC50 [19]: 300 nM |
| COc1cccc(C2Nc3ccccc3-n3c(-c4cccc(C)c4)c4c(=O)n(C)c(=O)n(C)c4c32)c1 (stereo unspecified) | 98 | 73 | – |
| COc1cccc(C2Nc3ccccc3-n3c(-c4ccccc4C)c4c(=O)n(C)c(=O)n(C)c4c32)c1 (stereo unspecified) | 94 | 62 | – |
